The record followed here is ChEMBL document CHEMBL4219143, “Synthesis, structure-activity relationships and preliminary mechanism study of N-benzylideneaniline derivatives as potential TLR2 inhibitors” (Bioorg Med Chem, 2018).

Data set [1] concerns the target Toll-like receptor 2 (Homo sapiens) (UniProt O60603). Kind of data set: Antagonist activity at human TLR2 expressed in HEK-blue cells assessed as inhibition of Pam3CSK4-induced NF-kappaB activation-mediated SEAP production at 25 uM after 24 hrs by Quanti-blue-based assay. It counts as cell-based. Put shortly: (§1)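 HEK-Blue hTLR2 cells in DMEM with 10% serum and antibiotics, plated at 4 × 10⁴ cells per well for 24 h. Medium then replaced with compound plus agonist for 24 h at 37 °C. Agonists (final): Pam₃CSK₄ 10 ng/ml (TLR1/2), Pam₂CSK₄ 10 ng/ml (TLR2/6), Poly I:C 10 µg/ml (TLR3). Supernatant mixed 1:1 with Quanti-Blue; SEAP read at OD 620 nm after 15–30 min.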

Data set [2] shares this target. Kind of data set: Antagonist activity at human TLR2 expressed in HEK-blue cells assessed as inhibition of Pam3CSK4-induced NF-kappaB activation-mediated SEAP production at 50 uM after 24 hrs by Quanti-blue-based assay. Type of data set: cell-based. The method, boiled down:
as §1

Data set [3] in a line: Cytotoxicity against HEK-Blue cells up to 100 uM after 24 hrs by MTT assay. It counts as cell-based. The conditions noted are these: human. The method, boiled down:
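HEK-TLR2 cells in DMEM with 10% FBS, plated at 4 × 10⁴ cells per well for 24 h. Compound plus Pam₃CSK₄ (final 10 ng/ml) added, then incubated 24 h. MTT (5 mg/ml in PBS) added for 3 h at 37 °C. Formazan dissolved in DMSO; absorbance read at 490 nm.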
For orientation: Formazan colour is commonly taken as a measure of viable cells.

For data set [4], the target named is Toll-like receptor 1/2 (Homo sapiens) (UniProt O60603+Q15399). In words: Antagonist activity at human TLR1/2 expressed in HEK-blue cells assessed as inhibition of Pam3CSK4-induced NF-kappaB activation-mediated SEAP production at 25 uM after 24 hrs by Quanti-blue-based assay. It counts as cell-based. Put shortly:
as §1

For a further data set, the target named is TLR2/TLR6 (Homo sapiens) (UniProt O60603+Q9Y2C9). In words: Antagonist activity at human TLR2/6 expressed in HEK-blue cells assessed as inhibition of Pam2CSK4-induced NF-kappaB activation-mediated SEAP production at 25 uM after 24 hrs by Quanti-blue-based assay. Type of data set: cell-based. Put shortly: as §1
For data set [5], the target named is Toll-like receptor 3 (Homo sapiens) (UniProt O15455). Kind of data set: Antagonist activity at human TLR3 expressed in HEK-Blue assessed as inhibition of poly 1:C-induced NF-kappaB activation-mediated SEAP production at 25 uM after 24 hrs by Quanti-blue-based assay. Put shortly:
as §1

Data set [6] concerns the target Toll-like receptor 2 (Mus musculus) (UniProt Q9QUN7). Kind of data set: Antagonist activity at TLR2 in mouse Raw 264.7 cells assessed as decrease in Pam3CSK4-induced iNOS levels at 40 uM after 24 hrs relative to positive control. It counts as cell-based. The method, boiled down:
(§2)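 Raw 264.7 cells in RPMI 1640 with 10% serum and antibiotics, plated at 8 × 10⁴ cells per well for 24 h. Compound and TLR agonist (Pam₃CSK₄ for TLR1/2, Pam₂CSK₄ for TLR2/6) added, then incubated 24 h. Nitric oxide in supernatant detected with DAN (0.05 mg/ml in 0.62 M HCl), 15 min in the dark.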

The target in data set [7] is Toll-like receptor 2 (Homo sapiens) (UniProt O60603). Kind of data set: Antagonist activity at human TLR2 expressed in HEK-Blue cells assessed as inhibition of Pam3CSK4-induced TLR2 upregulation at 10 uM by Western blot analysis. It counts as cell-based. The method, boiled down:
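HEK-Blue hTLR2 cells treated with compound and Pam₃CSK₄ at 400 ng/ml. Lysed in RIPA buffer with 1% PMSF; proteins run on SDS-PAGE and transferred to PVDF. Membranes blocked with 5% milk in TBST. Probed overnight at 4 °C with anti-TLR2 (1:250) and anti-GAPDH (1:2000), then HRP secondary (1:2500) 1 h at RT. Detected by ECL.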
(In western blotting, separated proteins are transferred to a membrane and probed.)

In a further data set the target is TLR2/TLR6 (Mus musculus) (UniProt Q9QUN7+Q9EPW9). In words: Antagonist activity at TLR2/TLR6 in mouse Raw 264.7 cells assessed as decrease in Pam2CSK4-induced iNOS levels at 40 uM after 24 hrs relative to positive control. It counts as cell-based. The method, boiled down:
as §2

Data set [8] deals with Toll-like receptor 2 (Homo sapiens) (UniProt O60603). In words: Antagonist activity at TLR2 in human PBMC assessed as inhibition of Pam3CSK4-induced TNFalpha signalling after 24 hrs by ELISA. Type of data set: cell-based. Put shortly:
(§3)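 Human PBMC seeded at 2.5 × 10⁵ cells per well in RPMI 1640 with 10% FBS and 1% penicillin/streptomycin. Cells treated with compound plus Pam₃CSK₄ 10 ng/ml for 24 h at 37 °C, 5% CO₂. Supernatants stored frozen at −80 °C. TNF-α measured by sandwich ELISA against recombinant human standards, each sample in triplicate.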
On the technique in general: An ELISA detects its analyte on a solid surface through an enzyme-linked reagent.

Data set [9] shares this target. In words: Antagonist activity at TLR2 in human PBMC assessed as inhibition of Pam3CSK4-induced TNFalpha signalling at 10 uM after 24 hrs by ELISA relative to control. Type of data set: cell-based. Put shortly: as §3

Activity calls are given as the source filed them. The rule behind the calls is not given here.

Chain of Toll-like receptor 2 (Homo sapiens) (O60603 whole entry): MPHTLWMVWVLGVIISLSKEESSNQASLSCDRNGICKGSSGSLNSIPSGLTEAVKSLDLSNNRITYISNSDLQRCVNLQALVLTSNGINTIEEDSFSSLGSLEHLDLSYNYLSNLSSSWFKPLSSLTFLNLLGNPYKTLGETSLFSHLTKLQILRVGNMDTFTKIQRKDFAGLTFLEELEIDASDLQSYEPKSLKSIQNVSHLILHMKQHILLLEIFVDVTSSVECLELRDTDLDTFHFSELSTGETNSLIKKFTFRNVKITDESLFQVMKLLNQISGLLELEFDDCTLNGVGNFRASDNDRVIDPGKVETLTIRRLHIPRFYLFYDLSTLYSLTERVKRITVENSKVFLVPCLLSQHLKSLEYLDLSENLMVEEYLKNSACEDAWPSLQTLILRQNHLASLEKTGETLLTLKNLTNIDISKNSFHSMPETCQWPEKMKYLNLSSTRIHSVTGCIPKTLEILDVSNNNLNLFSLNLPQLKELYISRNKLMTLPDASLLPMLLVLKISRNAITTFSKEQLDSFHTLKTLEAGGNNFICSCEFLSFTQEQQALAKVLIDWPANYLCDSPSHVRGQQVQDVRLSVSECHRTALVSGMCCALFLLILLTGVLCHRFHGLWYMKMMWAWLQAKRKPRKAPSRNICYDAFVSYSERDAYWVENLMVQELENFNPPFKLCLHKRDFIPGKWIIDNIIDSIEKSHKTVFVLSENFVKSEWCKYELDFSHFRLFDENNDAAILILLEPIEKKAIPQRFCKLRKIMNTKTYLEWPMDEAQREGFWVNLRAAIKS
Chain of Toll-like receptor 3 (Homo sapiens) (O15455 whole entry): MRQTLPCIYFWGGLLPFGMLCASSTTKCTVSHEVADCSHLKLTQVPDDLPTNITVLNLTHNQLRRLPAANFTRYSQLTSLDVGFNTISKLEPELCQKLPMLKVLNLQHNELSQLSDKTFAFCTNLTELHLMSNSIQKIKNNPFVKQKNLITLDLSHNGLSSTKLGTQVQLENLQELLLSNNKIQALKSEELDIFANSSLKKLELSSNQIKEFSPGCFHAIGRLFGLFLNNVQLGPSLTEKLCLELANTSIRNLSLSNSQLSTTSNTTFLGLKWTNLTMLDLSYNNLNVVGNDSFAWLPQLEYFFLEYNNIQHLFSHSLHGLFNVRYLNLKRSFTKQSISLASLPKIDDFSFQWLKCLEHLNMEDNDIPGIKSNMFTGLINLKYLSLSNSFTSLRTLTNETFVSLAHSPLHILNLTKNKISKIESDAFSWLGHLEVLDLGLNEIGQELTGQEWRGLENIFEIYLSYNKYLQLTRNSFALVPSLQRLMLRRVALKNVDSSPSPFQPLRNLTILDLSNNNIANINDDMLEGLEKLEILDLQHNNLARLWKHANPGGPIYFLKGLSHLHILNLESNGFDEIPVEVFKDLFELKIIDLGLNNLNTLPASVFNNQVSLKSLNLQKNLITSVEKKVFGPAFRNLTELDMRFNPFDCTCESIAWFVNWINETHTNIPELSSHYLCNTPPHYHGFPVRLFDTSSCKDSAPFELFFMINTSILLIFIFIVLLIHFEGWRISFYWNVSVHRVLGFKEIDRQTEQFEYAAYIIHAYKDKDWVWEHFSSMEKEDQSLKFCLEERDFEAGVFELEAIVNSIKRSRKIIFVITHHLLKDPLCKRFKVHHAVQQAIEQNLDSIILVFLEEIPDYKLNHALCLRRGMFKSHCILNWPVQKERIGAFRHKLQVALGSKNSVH
Chain of Toll-like receptor 2 (Mus musculus) (Q9QUN7 whole entry): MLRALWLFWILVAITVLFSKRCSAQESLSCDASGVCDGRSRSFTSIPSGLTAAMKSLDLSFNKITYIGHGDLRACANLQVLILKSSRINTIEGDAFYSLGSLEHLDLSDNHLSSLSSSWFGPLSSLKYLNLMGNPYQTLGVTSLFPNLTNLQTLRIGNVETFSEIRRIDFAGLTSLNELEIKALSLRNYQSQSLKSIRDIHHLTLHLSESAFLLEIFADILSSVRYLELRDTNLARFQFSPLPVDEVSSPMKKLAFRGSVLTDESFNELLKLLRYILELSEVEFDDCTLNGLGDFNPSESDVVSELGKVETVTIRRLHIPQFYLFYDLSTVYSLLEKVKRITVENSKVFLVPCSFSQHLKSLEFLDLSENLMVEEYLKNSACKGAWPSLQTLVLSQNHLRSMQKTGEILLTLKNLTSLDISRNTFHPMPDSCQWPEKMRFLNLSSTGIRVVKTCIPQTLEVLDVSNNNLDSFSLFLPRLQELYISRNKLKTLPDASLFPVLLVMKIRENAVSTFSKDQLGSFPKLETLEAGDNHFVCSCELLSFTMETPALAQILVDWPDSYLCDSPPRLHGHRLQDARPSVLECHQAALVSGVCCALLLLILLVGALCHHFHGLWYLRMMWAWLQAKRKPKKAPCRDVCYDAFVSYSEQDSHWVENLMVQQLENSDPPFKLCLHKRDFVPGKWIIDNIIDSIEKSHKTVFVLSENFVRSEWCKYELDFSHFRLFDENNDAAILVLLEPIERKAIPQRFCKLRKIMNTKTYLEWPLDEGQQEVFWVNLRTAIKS

One may read the inhibition as how much of the control response was suppressed. `COc1cccc(/C=N/c2ccccc2C(=O)c2ccc(Cl)cc2)c1O`: the inhibition in [1] is 66.8%; in [2], 95.1%; in data set [6] it was above 70%; in data set [7], 50%; on TLR2/TLR6 (Mus musculus), above 70%; in data set [8] it was “Dose-dependent effect”. In data set [9], the inhibition worked out at 90%. The Activity entry in [3] is “Non-Toxic”. Further, the inhibition result (in data set [4]; on TLR2/TLR6 (Homo sapiens)) was “Active” throughout. Moreover, in [5], the inhibition entry is “inactive”.
